ChEMBL document CHEMBL3091412, “Discovery of an irreversible HCV NS5B polymerase inhibitor” (Bioorg Med Chem Lett, 2013)

Tests used:
Hepatitis C virus = assay: Antiviral activity against HCV Con1 in eplicon cells after 3 days by RT-PCR analysis; assay type: functional, organism-based, Hepacivirus hominis; conditions: isolate Con1, 72 h
In short: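 HCV 1b-Con1 replicon cells seeded at 5000 cells/well one day before treatment; inhibitor in DMSO added as 10 serial twofold dilutions in duplicate (final 0.5% DMSO, 5% FBS). Harvested 3 days post dosing; replicon RNA quantified by real-time RT-PCR (Taqman), GAPDH RNA as endogenous control; EC50 calculated.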

[1] = Irreversible inhibition of HCV1b NS5B delta21 polymerase by radiolabeled nucleotide incorporation assay; set-up: species or system Hepatitis C virus subtype 1b

| EC50 (Hepatitis C virus) [nM] | IC50 [1] [nM] | SMILES |
| --- | --- | --- |
| 25 | 20 | Cc1ccc2nc(Cl)c(Cn3c(C(=O)O)c(-c4ccc[nH]c4=O)c4cc(C)c(F)cc43)cc2c1 |
| 10 | 6 | COc1ccc2cc(Cn3c(C(=O)O)c(-c4ccc[nH]c4=O)c4cc(C)c(F)cc43)c(Cl)nc2c1 |
| 20 | 6 | Cc1cc2c(-c3ccc[nH]c3=O)c(C(=O)O)n(Cc3cnc4ccccc4c3Cl)c2cc1F |
| 20 | 20 | Cc1cc2c(-c3ccc[nH]c3=O)c(C(=O)O)n(Cc3cc4ccc(F)cc4nc3Cl)c2cc1F |
| > 1000 | 9 | Cc1cc2c(-c3ccc[nH]c3=O)c(C(=O)O)n(Cc3ccc(Cl)nc3)c2cc1F |
